# Laboratory results published in ChEMBL document CHEMBL2034927, “Design, synthesis, anti-HIV evaluation and molecular modeling of piperidine-linked amino-triazine derivatives as potent non-nucleoside reverse transcriptase inhibitors” (Bioorg Med Chem, 2012).
# pEC50: −log10 of the molar value.
# Legend:
# [1] = Cytotoxicity against human MT4 cells after 5 days by MTT assay; assay type: cell-based
# Method in brief: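 MT-4 cells at 6 × 10⁵ cells/mL were mock-infected with culture medium and exposed to serial fivefold dilutions of compound. After 5 days, viability was measured by MTT reduction at 540 and 690 nm, using the median OD of three wells. CC50 is the concentration reducing OD540 of the mock-infected control by 50%.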
# [2] = system: Human immunodeficiency virus 1; assay: Antiviral activity against HIV1 3B infected in human MT4 cells assessed as inhibition of virus-induced cytopathic effect after 5 days by MTT assay; assay type: functional, organism-based; conditions: Human immunodeficiency virus 1, 3B, MT4, 120 h
# Method in brief: (§1)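 MT-4 cells spun 5 min at 1000 rpm, resuspended at 6 × 10⁵ cells/mL, then infected with HIV-1 IIIB or HIV-2 ROD at 100–300 CCID50. Test compounds were added as serial fivefold dilutions. After 5 days, viability was read by MTT reduction at 540 and 690 nm, using the median OD of three wells. EC50 is the concentration giving 50% protection against virus-induced cytotoxicity.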
# [3] = Selectivity index, ratio of CC50 for human MT4 cells to EC50 for wild type HIV1 3B; assay type: toxicity, cell-based; conditions: read-out: Ratio CC50/EC50
# Method in brief: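 HIV-1 IIIB stock at 100–300 CCID50 was added to MT-4 cells at 6 × 10⁵ cells/mL, with serial fivefold compound dilutions and mock-infected wells run in parallel. Viability was read by MTT at 540 and 690 nm after 5 days, using the median OD of three wells. EC50 is 50% protection from HIV-induced cytotoxicity, and CC50 is a 50% reduction of mock-infected OD540. SI is CC50/EC50.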
# [4] = system: Human immunodeficiency virus 2; assay: Antiviral activity against HIV2 ROD infected in human MT4 cells assessed as inhibition of virus-induced cytopathic effect after 5 days by MTT assay; assay type: functional, organism-based; conditions: Human immunodeficiency virus 2, ISOLATE ROD, MT4, 120 h; method in brief: as §1
# [5] = Selectivity index, ratio of CC50 for human MT4 cells to EC50 for HIV1 RES056 harboring reverse transcriptase K103N/Y181C RT mutant; assay type: toxicity, cell-based; conditions: read-out: Ratio CC50/EC50
# [6] = system: Human immunodeficiency virus 1; assay: Antiviral activity against HIV1 RES056 harboring reverse transcriptase K103N/Y181C mutant infected in human MT4 cells assessed as inhibition of virus-induced cytopathic effect after 5 days by MTT assay; assay type: functional, organism-based; conditions: Human immunodeficiency virus 1, RES056, MT4, 120 h
# Method in brief: (§2)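 MT-4 cells at 6 × 10⁵ cells/mL were infected with the double mutant HIV-1 RES056 (K103N+Y181C), with serial fivefold compound dilutions. After 5 days, viability was read by MTT at 540 and 690 nm, using the median OD of three wells. EC50 is 50% protection against virus-induced cytotoxicity, and CC50 is a 50% drop in OD540 of mock-infected cells. Fold resistance is the RES056 EC50 divided by the IIIB EC50.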
# [7] = system: Human immunodeficiency virus 1; assay: Fold resistance, ratio of EC50 for HIV1 RES056 harboring reverse transcriptase K103N/Y181C RT mutant to EC50 for wild type HIV1 3B; assay type: functional; method in brief: as §2
SMILES,CC50 at 120 h [1] [µM],pEC50 [2],selectivity ratio [3],pEC50 [4],selectivity ratio [5],pEC50 [6],Ratio EC50 [7]
Nc1ccn([C@H]2CC[C@@H](CO)O2)c(=O)n1 [ZALCITABINE],> 94.7,5.86,> 68,5.78,,,
COc1nc(Nc2c(C)cc(C)cc2C)nc(NC2CCN(Cc3ccc(S(N)(=O)=O)cc3)CC2)n1,19.6,7.97,1850,< 4.71,21,6.03,88.2
Cc1cc(C)c(Nc2nc(N)nc(NC3CCN(Cc4ccc(S(N)(=O)=O)cc4)CC3)n2)c(C)c1,19.9,8.24,3450,< 4.70,32,6.21,105.7
Cc1cc(C)c(Nc2nc(N)nc(NC3CCN(Cc4ccc(C#N)cc4)CC3)n2)c(C)c1,3.26,8.25,576,< 5.49,< 1,< 5.49,>575.8
Cc1cc(C)c(Nc2nc(N)nc(NC3CCN(Cc4ccc(C(N)=O)cc4)CC3)n2)c(C)c1,74.4,7.69,3640,< 4.13,22,5.48,162.8
Cc1cc(C#N)cc(C)c1Oc1nc(Nc2ccc(C#N)cc2)nc(N)c1Br [ETRAVIRINE],,,,,817,,15.5
CCOC(=O)c1ccc(CN2CCC(Nc3nc(Nc4c(C)cc(C)cc4C)nc(OC)n3)CC2)cc1,8.48,7.83,577,< 5.07,< 1,< 5.07,>576.6
CC(C)Nc1cccnc1N1CCN(C(=O)c2cc3cc(NS(C)(=O)=O)ccc3[nH]2)CC1.CS(=O)(=O)O [DELAVIRDINE MESYLATE],> 36.2,7.46,> 1030,,≥ 1,< 4.44,>1033.6
Cc1cc(C)c(Nc2nc(N)nc(NC3CCN(Cc4ccc([N+](=O)[O-])cc4)CC3)n2)c(C)c1,3.46,8.10,439,< 5.46,< 1,< 5.46,>439.1
Cc1ccnc2c1NC(=O)c1cccnc1N2C1CC1 [NEVIRAPINE],> 15,,> 75,,≥ 1,< 4.82,>75
CNc1nc(Nc2c(C)cc(C)cc2C)nc(NC2CCN(Cc3ccc(S(C)(=O)=O)cc3)CC2)n1,9.64,8.22,1590,< 5.02,3,5.48,549.8
CNc1nc(Nc2c(C)cc(C)cc2C)nc(NC2CCN(Cc3ccc(C(N)=O)cc3)CC2)n1,27.4,8.34,5940,< 4.56,49,6.25,121.6
CCOC(=O)c1ccc(CN2CCC(Nc3nc(NC)nc(Nc4c(C)cc(C)cc4C)n3)CC2)cc1,4.95,7.78,297,< 5.31,< 1,< 5.31,>297
CNc1nc(Nc2c(C)cc(C)cc2C)nc(NC2CCN(Cc3ccncc3)CC2)n1,25.8,8.14,3560,< 4.59,47,6.26,76.4
CNc1nc(Nc2c(C)cc(C)cc2C)nc(NC2CCN(Cc3ccc(S(N)(=O)=O)cc3)CC2)n1,14.8,8.16,2120,< 4.83,29,6.29,72.7
COc1nc(Nc2c(C)cc(C)cc2C)nc(NC2CCN(Cc3ccc(S(C)(=O)=O)cc3)CC2)n1,13.5,7.92,1130,< 4.87,≤ 8,≤ 5.80,>=133.3
COc1nc(Nc2c(C)cc(C)cc2C)nc(NC2CCN(Cc3ccc(C(N)=O)cc3)CC2)n1,33.4,8.06,3870,< 4.48,30,5.95,128.3
CCOC(=O)c1ccc(CN2CCC(Nc3nc(N)nc(Nc4c(C)cc(C)cc4C)n3)CC2)cc1,5.91,7.94,512,< 5.23,< 1,< 5.23,>511.6
Cc1cc(C)c(Nc2nc(N)nc(NC3CCN(Cc4ccccc4)CC3)n2)c(C)c1,23.6,7.99,2300,< 4.63,5,5.31,481.3
Cc1cn([C@H]2C[C@H](N=[N+]=[N-])[C@@H](CO)O2)c(=O)[nH]c1=O [ZIDOVUDINE],≥ 49.8,,≥ 8300,8.15,≥ 4400,8.00,1.9
COc1nc(Nc2c(C)cc(C)cc2C)nc(NC2CCN(Cc3ccncc3)CC2)n1,30.9,7.88,2320,< 4.51,21,5.83,111.1
Cc1cc(C)c(Nc2nc(N)nc(NC3CCN(Cc4ccc(S(C)(=O)=O)cc4)CC3)n2)c(C)c1,5.06,8.26,911,< 5.30,1,5.31,887.5
O=C1Nc2ccc(Cl)cc2[C@@](C#CC2CC2)(C(F)(F)F)O1 [EFAVIRENZ],> 6.34,8.18,> 964,,> 12,6.26,83.6
Cc1cc(C)c(Nc2nc(N)nc(NC3CCN(Cc4ccncc4)CC3)n2)c(C)c1,20.1,8.31,4110,< 4.70,21,6.01,198.8
